This data set in a line: Toxicity liver stage against HepG2, at 10uM. Type of data set: cell-based. More on the design: test concentration 10 uM, cell line HepG2-A16-CD81EGFP. As to conditions: human, HepG2-A16-CD81EGFP cells; read-out: INHIBITION
Summed up: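 Uninfected HepG2-A16-CD81EGFP cells, 3 × 10^3 per well, 1536-well, plated on prespotted compound at 10 μM final, parasite-free screening media added to match infected plates; puromycin 10 μM positive, DMSO 0.5% negative; run in parallel with 48 h PbLuc assay at 37 °C, 5% CO2; viability by CellTiter-Glo luminescence, normalized to controls.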

On to `Cc1cnc(C(=O)N2C[C@H]3CCCC(OCc4cccnc4)[C@H]3C2)cn1` (some centres not stated), for which the cytotoxicity at 10 µM is 3.51%.

Take `O=C(O)c1nnn(-c2ccccc2F)c1-c1ccncc1`: the cytotoxicity at 10 µM was 10.2%. Turning to `CC(C)S(=O)(=O)c1nnc(CCNC(=O)OC(C)(C)C)o1`, the cytotoxicity at 10 µM came to 9.28%. As for `CS(=O)(=O)N1CCN(c2ccnc(N3CCCC3)n2)CC1`, the cytotoxicity at 10 µM is -1.26%. To `COc1ccc(Cl)cc1NCc1cc(C)on1` belongs -7.13%; to `Cc1oncc1C(=O)N1C[C@H](OCc2ccccn2)[C@H]2OCCC[C@H]21`, -0.385%; to `Oc1cccc(-c2cc(C3CCN(Cc4cncnc4)C3)ccn2)c1` (configuration not stated), 5.06%. Consider `CN1CCN(CCCNCc2cc(O)c3cc(F)ccc3n2)CC1`, for which the cytotoxicity at 10 µM is -45.4%. For `CCSCCN1CCCN(S(C)(=O)=O)CC1`, the cytotoxicity at 10 µM is -2.75%. `O=C(c1ccc[nH]1)N1CCN(CC2CCOc3ccccc3C2)CC1` (configuration not stated): the cytotoxicity at 10 µM is 4.03%. Turning to `CC(C)c1noc(CCC(=O)NC(C)c2ccccn2)n1` (configuration not stated), the cytotoxicity at 10 µM was -5.86%.

Consider `Cc1cc(C)nc(NCCSc2cnn[nH]2)n1`, for which the cytotoxicity at 10 µM stood at 3.22%. Take `COCC[C@]1(O)CCN(Cc2nnc(C)s2)C[C@H]1C`: the cytotoxicity at 10 µM is 8.62%.

Consider `COc1ccc(CNCc2ccc(N3CCCCC3)nc2)cc1OC`, for which the cytotoxicity at 10 µM amounted to 1.92%.

Regarding `COc1ncccc1C(=O)N1CC[C@H]2C[C@@H](c3noc(C)n3)O[C@@H]2C1`, the cytotoxicity at 10 µM worked out at 4.76%. To `CC(=O)N1CC[C@H]2CC(=O)N(C3CCCCC3)CC[C@H]2C1` belongs 0.325%; to `CCN1C(=O)CCC12CCC(NC(=O)c1ccncc1F)CC2` (configuration not stated), 0.758%; to `O=C(c1cc(=O)c(OCc2ccccc2)co1)N1CCSCC1`, -0.295%. `Cc1cc(C)nc(CN(C)C(=O)c2ccccc2C2CCNC2)c1` (configuration not stated): the cytotoxicity at 10 µM was 1.64%. Turning to `CC(SCC(=O)N(C)CC(=O)NC1CC1)c1ccc(F)c(F)c1` (configuration not stated), the cytotoxicity at 10 µM was -0.369%. Consider `Cc1occc1C(=O)NCc1ccc(N2CCCC(C(N)=O)C2)cc1` (configuration not stated), for which the cytotoxicity at 10 µM was 1.49%. For `CC(C)(C)OC(=O)NCC(=O)NCc1ccc(Cl)s1`, the cytotoxicity at 10 µM is -11.3%. For the compound `COC(=O)c1ccc2ccn(CC3COCCO3)c(=O)c2c1` (configuration not stated), the cytotoxicity at 10 µM came out at 3.26%.

Turning to `O=C(NCc1ccccc1F)NCC(O)c1cccc(F)c1` (configuration not stated), the cytotoxicity at 10 µM is -2.95%.

`O=C(c1ccc(Cn2ccccc2=O)o1)N1CCC2(CC1)OCCO2`: the cytotoxicity at 10 µM is -12.8%. As to `Cc1cnn(CCCNC(=O)CCC2CCCCN2C)c1` (configuration not stated), the cytotoxicity at 10 µM was -7.32%.

For `COc1cccc(C(O)CN2CCN(C(=O)CCC(C)C)CC2)c1` (configuration not stated), the cytotoxicity at 10 µM was -46.9%.

Regarding `c1ccc(-c2nnn3c2COC(CNCc2ccccn2)C3)cc1` (configuration not stated), the cytotoxicity at 10 µM stood at 0.595%.

For `CC(Cn1cccn1)NCc1csc(COc2ccccc2)n1` (configuration not stated), the cytotoxicity at 10 µM was -8.51%.

Regarding `CCNc1ncc(C)c(-c2cnn(C)c2)n1`, the cytotoxicity at 10 µM is -3.73%. For `COc1ccc(C(=O)NCCCNc2ncccn2)cc1F`, the cytotoxicity at 10 µM is -10.5%. For the compound `CN1CCC(N(C)CCC(=O)N2CCC(CCc3ccccc3)CC2)C1` (configuration not stated), the cytotoxicity at 10 µM was -5.87%.

Take `CCOc1ccc2c(c1)C=C(C(=O)NC(C)Cn1cccn1)CO2` (configuration not stated): the cytotoxicity at 10 µM is 6.95%. Consider `Clc1ccccc1-c1cc(CNc2ncnc3c2CCNCC3)no1`, for which the cytotoxicity at 10 µM was 24.6%. Take `CSc1ccc(CN(CCO)C(=O)CCOc2ccccc2)cc1`: the cytotoxicity at 10 µM is 2.08%. In the case of `Cc1cc(N(C)Cc2ccsc2)n2nc(C)c(C)c2n1`, the cytotoxicity at 10 µM is 1.7%. For the compound `CCC(=O)NCC(=O)NCC1(c2c(F)cccc2F)CCCC1`, the cytotoxicity at 10 µM is -0.147%.

For the compound `CCN1CC2(CC1=O)CN(C(C)=O)CCN(C(=O)c1ccco1)C2` (configuration not stated), the cytotoxicity at 10 µM is -8.92%. For the compound `Cc1nc(C)c(C(=O)N2CCCc3c(F)ccc(F)c32)o1`, the cytotoxicity at 10 µM came out at 7.19%. For the compound `CCN(C(=O)C1CC1)C(c1cccnc1)c1ccc2c(c1)CCO2` (configuration not stated), the cytotoxicity at 10 µM was 1.46%. As to `CC(=O)N1CCN(C(=O)c2sccc2Br)CC1`, the cytotoxicity at 10 µM came out at 6.83%.

Regarding `Cc1ccc([C@]2(O)CC[C@H]3CN(Cc4cc(C)c(O)c(C)c4)C[C@H]32)nc1`, the cytotoxicity at 10 µM was -6.72%.

Turning to `CC(C)(C)n1cc(C(=O)O)c(-c2ccc(F)cc2F)n1`, the cytotoxicity at 10 µM turned out to be 6.92%. In the case of `CC(Cn1ccnc1)NC(=O)NCCc1ccc2c(c1)OCCO2` (configuration not stated), the cytotoxicity at 10 µM was -1.35%. Regarding `O=C(NCC1(O)CCSC1)c1ccn(-c2ccccc2F)n1` (configuration not stated), the cytotoxicity at 10 µM worked out at 2.88%.

As for `CCc1c(C(=O)N2CCN(C)[C@@H]3CS(=O)(=O)C[C@@H]32)[nH]c2ccccc12`, the cytotoxicity at 10 µM was -6.08%. For `CC[C@H]1CN2CC[C@H]1C[C@@H]2CNC(=O)Nc1cccc(C(F)(F)F)c1`, the cytotoxicity at 10 µM came to 0.676%. `CCN(CC)Cc1cc(=O)n2c(n1)CN(C(=O)c1ccnnc1)CCC2`: the cytotoxicity at 10 µM was found to be 6.66%.

Turning to `Cc1ccc(CN2CCc3ncnc(-c4ccoc4)c3CC2)o1`, the cytotoxicity at 10 µM turned out to be 0.968%.

As to `Cc1cnc(CNc2ccccc2CN(C)C(=O)c2cccs2)o1`, the cytotoxicity at 10 µM was -3.83%.

For the compound `Cc1cc(CN(C2CC2)C(C)C(C)C)no1` (configuration not stated), the cytotoxicity at 10 µM amounted to 0.519%. Take `COCCCNC(=O)N1CCC(CNC(=O)c2cnn(C)c2)CC1`: the cytotoxicity at 10 µM was -1.3%. As to `Cc1oc(C)c(C(=O)NCc2cccnc2N(C)C)c1C`, the cytotoxicity at 10 µM was -0.292%. As for `Cn1ncc2c1C(COCC1CC1)CN(Cc1nccs1)C2` (configuration not stated), the cytotoxicity at 10 µM amounted to 4.49%.

Consider `Clc1ccc2cccnc2c1CNC1CCc2ncnn2C1` (configuration not stated), for which the cytotoxicity at 10 µM was -6.53%.

Regarding `CS(=O)(=O)N1CCC[C@]2(C[C@@H](Oc3ncccc3F)CO2)C1`, the cytotoxicity at 10 µM stood at 4.09%. For the compound `Cc1nc(Cc2ccccc2)nc2sc(C(=O)O)c(C)c12`, the cytotoxicity at 10 µM worked out at 0.986%.

Turning to `Cc1ncccc1C(=O)NC1(c2cccc(F)c2)CCOCC1`, the cytotoxicity at 10 µM is 10.3%. For `CCOc1ccc(NC(=O)CN2CCN(c3nccn3C)CC2)cc1`, the cytotoxicity at 10 µM worked out at 4.05%. As for `CC(C)CCOCCNC(=O)Nc1cc(C(F)(F)F)c[nH]c1=O`, the cytotoxicity at 10 µM is -1.72%. For `Cc1nc(C)c(CC(=O)NCc2cccnc2OC2CCCC2)c(=O)[nH]1`, the cytotoxicity at 10 µM was -5.87%. For `Cc1cc(C)n(CCNC(=O)c2cc(C3CC3)n[nH]2)n1` the value was 7.39%; for `CCC(O)CN1CCN(C(=O)c2ccc(Cn3cccc3)cc2)CC1` (configuration not stated), -6.54%; for `c1cnnc(N2CCCC2CNCc2csc(-c3ccco3)n2)c1` (configuration not stated), -8.42%. Consider `CC(C)c1noc(C2CCCN2C(=O)Cc2cn3ccsc3n2)n1` (configuration not stated), for which the cytotoxicity at 10 µM was determined as 4.52%. Take `Cc1nc(N(CCC(N)=O)Cc2ccccc2)c2nc(C)oc2n1`: the cytotoxicity at 10 µM was -3.86%.

On to `Fc1cccc(-c2nc(CN3CCCC(Cn4cncn4)C3)co2)c1` (configuration not stated), for which the cytotoxicity at 10 µM is -12.5%. As for `COC(=O)c1cccc2nc([C@H]3CCN(Cc4ccccc4)C3)oc12`, the cytotoxicity at 10 µM was 6.06%. Regarding `CCOC(=O)NCCC(=O)NCc1ccc(Oc2ccc(F)cc2)nc1`, the cytotoxicity at 10 µM was -18.9%.

As to `CC(C)(C)OC(=O)N1CC(CC(=O)NCc2ccsc2)C1`, the cytotoxicity at 10 µM amounted to 5.18%. As to `CN(C)C(=O)C1(CCCc2ccncc2)CCCN1` (configuration not stated), the cytotoxicity at 10 µM worked out at 0.59%. Turning to `CN(CCc1ccccc1)Cc1nc(Cc2cccc(F)c2)no1`, the cytotoxicity at 10 µM was 0.276%. In the case of `Cc1cc(CN(Cc2ccccc2)C2CC2)on1`, the cytotoxicity at 10 µM stood at 0.174%. For `CC(C)(C)C(=O)N[C@H]1C[C@@H](Cc2cc(CN3CCOCC3)on2)C1(C)C` the value was -7.15%.

`COC(=O)CSCc1nc(-c2ccc(Cl)cc2)no1`: the cytotoxicity at 10 µM stood at 3.77%. `Cc1nc(C2CCCN(C(=O)c3scnc3C)C2)no1` (configuration not stated): the cytotoxicity at 10 µM is -3.18%. For `COCCn1cnc2ccc(NC(=O)C3CC3)cc2c1=O` the value was -7.89%; for `Fc1cccc(OC2CCN(Cc3ncc[nH]3)CC2)c1`, -31.2%. As to `CC(C)N1C(=O)CC(NC(=O)c2cc(Cl)sc2Cl)C1=O` (configuration not stated), the cytotoxicity at 10 µM is -2.27%. Turning to `O=S(=O)(c1ccc(-c2cnco2)cc1)N1CCCC2(CCNCC2)CC1`, the cytotoxicity at 10 µM was -11.2%. Turning to `CN(C)CCC1CCN(Cc2ccn(C)c(=O)c2)CC1`, the cytotoxicity at 10 µM is -12.5%. As for `Cc1ccc(CN2CCn3c(COc4cccnc4)cnc3C2C)o1` (configuration not stated), the cytotoxicity at 10 µM is -111%. Take `NS(=O)(=O)N1CCC(C(=O)Nc2cccc(OC(F)F)c2)CC1`: the cytotoxicity at 10 µM was -9.5%. As to `Cn1nc(Cn2ccnc2)c2c1CN(c1nccs1)C2`, the cytotoxicity at 10 µM worked out at 3.61%. Regarding `CCc1cc(N2CCC(n3cc(C(=O)NC4CC4)nn3)CC2)ncn1`, the cytotoxicity at 10 µM was 27.7%. With `CC(C)N1Cc2cccc(NCC(=O)N(C)C3CCCCC3)c2C1`, the cytotoxicity at 10 µM turned out to be 4.83%. In the case of `CCOCCC(=O)NCC1COc2c(cccc2OC)C1` (configuration not stated), the cytotoxicity at 10 µM is -142%.

Turning to `Cc1c(NCCO)cccc1OC1CCCC1`, the cytotoxicity at 10 µM came out at 3.1%.

For `COC1CCN(C(=O)COC(C)=O)CC(=O)N(C)c2ccccc21` (configuration not stated), the cytotoxicity at 10 µM came out at 3.17%.

Consider `O=C(CN1CCC[C@H]1C(=O)O)NCCOc1cccc(Cl)c1`, for which the cytotoxicity at 10 µM was -22.6%. For `c1csc(CN2CCOCC3(CCN(C4CCOCC4)C3)C2)n1` (configuration not stated) the value was 0.487%. Take `COc1ccccc1C(=O)N1CC(=O)N(CC(C)C)CC(O)C1` (configuration not stated): the cytotoxicity at 10 µM is 4.37%. For `CCOCc1cc(CNC2CCCc3c2cnn3CC)ccc1OC` (configuration not stated) the value was -11.3%; for `CCN1CC2(CC1=O)CN(Cc1cnn(C)c1)CCN(C(=O)C(C)C)C2` (configuration not stated), -15%; for `COc1ccc(S(=O)(=O)C2CCN(C(=O)c3cc(C)cs3)CC2)cc1`, 3.07%. To `COc1ccc2[nH]cc(C(=O)N3C[C@@H](O)[C@H](N4CCCC4)C3)c2c1` belongs 2.35%; to `CC1=C(c2ccc(C(C)C)cc2)S(=O)(=O)N=C1N1CCc2ccccc21`, -16.8%.
